# Test results: article PMC3086726 (Nuclear medicine and biology, 2010)
# Like-named read-outs stand apart in the source and are kept apart here.
# What was measured:
# [1] = assay type: in vitro ADME; details: mouse, serum, pH 7.4
# [2] = In vitro stability of 99mTc-cyclized analogues in PBS; assay type: physicochemical; details: pH 7.4, 37 °C
# Outline: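 Test peptides were labelled with 99mTc by exchange from 99mTc-glucoheptonate (pH 7.9–8.1, 60 °C, 30 min), purified by radio-RP-HPLC, mixed with gentisic acid and evaporated. They were diluted in PBS or 1 mM cysteine, adjusted to pH 7.4 and incubated at 37 °C. Aliquots at 1, 2, 4 and 24 h were analysed by RP-HPLC for % intact. Replicate measurements used radio-TLC on C18 (10% ammonium acetate; 1:1 TFA-water/acetonitrile).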
# [3] = Stability of 99mTc-cyclized analogues to cysteine challenge; assay type: physicochemical; details: pH 7.4, 37 °C
# [4] = set-up: species or system CF-1 mice; details: mouse
substance,measurement,setting,value
^99mTc-Ac-Tyr^3-octreotate [99mTc-1],percent intact 99mTc-analogue post purification,[1]; 1 h,91.4 ± 1.8%
same,percent intact 99mTc-analogue post purification,[1]; 2 h,81.7 ± 4.1%
same,percent intact 99mTc-analogue post purification,[1]; 4 h,81.4 ± 4.7%
same,percent intact 99mTc-analogue post purification,[1]; 24 h,51.2 ± 4.4%
same,percent intact 99mTc-analogue post purification,[2]; 1 h,90.2 ± 2.4%
same,percent intact 99mTc-analogue post purification,[2]; 2 h,83.4 ± 5.2%
same,percent intact 99mTc-analogue post purification,[2]; 4 h,76.3 ± 3.4%
same,percent intact 99mTc-analogue post purification,[2]; 24 h,52.0 ± 5.6%
same,percent intact 99mTc-analogue post purification,"[3]; 1 mM Cys, 1 h",97.1 ± 3.3%
same,percent intact 99mTc-analogue post purification,"[3]; 1 mM Cys, 2 h",95.1 ± 2.7%
same,percent intact 99mTc-analogue post purification,"[3]; 1 mM Cys, 4 h",87.2 ± 1.0%
same,percent intact 99mTc-analogue post purification,"[3]; 1 mM Cys, 24 h",81.7 ± 1.8%
same,percent intact 99mTc-analogue post purification,"[3]; 10 mM Cys, 1 h",60.1 ± 5.1%
same,percent intact 99mTc-analogue post purification,"[3]; 10 mM Cys, 2 h",55.8 ± 6.9%
same,percent intact 99mTc-analogue post purification,"[3]; 10 mM Cys, 4 h",38.9 ± 3.7%
same,percent intact 99mTc-analogue post purification,"[3]; 10 mM Cys, 24 h",22.9 ± 4.5%
same,"In vivo biodistribution, Adrenals","[4]; 150 ug, 1 h",2.18 ± 0.69 %ID/g
same,"In vivo biodistribution, Blood","[4]; 150 ug, 1 h",4.31 ± 0.44 %ID/g
same,"In vivo biodistribution, Kidney","[4]; 150 ug, 1 h",8.00 ± 1.74 %ID/g
same,"In vivo biodistribution, Lg. Int","[4]; 150 ug, 1 h",1.70 ± 0.18 %ID/g
same,"In vivo biodistribution, Liver","[4]; 150 ug, 1 h",6.47 ± 1.64 %ID/g
same,"In vivo biodistribution, Muscle","[4]; 150 ug, 1 h",0.68 ± 0.06 %ID/g
same,"In vivo biodistribution, Pancreas","[4]; 150 ug, 1 h",2.08 ± 0.31 %ID/g
same,"In vivo biodistribution, Sm. lnt","[4]; 150 ug, 1 h",10.91 ± 2.12 %ID/g
same,"In vivo biodistribution, Spleen","[4]; 150 ug, 1 h",1.74 ± 0.24 %ID/g
same,"In vivo biodistribution, Stomach","[4]; 150 ug, 1 h",14.18 ± 4.97 %ID/g
same,"In vivo biodistribution, Adrenals",[4]; 1 h,1.53 ± 0.30 %ID/g
same,"In vivo biodistribution, Blood",[4]; 1 h,3.81 ± 0.10 %ID/g
same,"In vivo biodistribution, Kidney",[4]; 1 h,12.05 ± 2.14 %ID/g
same,"In vivo biodistribution, Lg. Int",[4]; 1 h,2.55 ± 0.21 %ID/g
same,"In vivo biodistribution, Liver",[4]; 1 h,4.17 ± 0.34 %ID/g
same,"In vivo biodistribution, Muscle",[4]; 1 h,0.53 ± 0.06 %ID/g
same,"In vivo biodistribution, Pancreas",[4]; 1 h,1.49 ± 0.06 %ID/g
same,"In vivo biodistribution, Sm. lnt",[4]; 1 h,15.48 ± 3.35 %ID/g
same,"In vivo biodistribution, Spleen",[4]; 1 h,1.30 ± 0.17 %ID/g
same,"In vivo biodistribution, Stomach",[4]; 1 h,11.69 ± 10.10 %ID/g
same,"In vivo biodistribution, Adrenals",[4]; 4 h,0.86 ± 0.43 %ID/g
same,"In vivo biodistribution, Blood",[4]; 4 h,1.50 ± 0.29 %ID/g
same,"In vivo biodistribution, Kidney",[4]; 4 h,6.54 ± 0.23 %ID/g
same,"In vivo biodistribution, Lg. Int",[4]; 4 h,22.09 ± 4.99 %ID/g
same,"In vivo biodistribution, Liver",[4]; 4 h,1.58 ± 0.06 %ID/g
same,"In vivo biodistribution, Muscle",[4]; 4 h,0.25 ± 0.06 %ID/g
same,"In vivo biodistribution, Pancreas",[4]; 4 h,0.55 ± 0.04 %ID/g
same,"In vivo biodistribution, Sm. lnt",[4]; 4 h,2.02 ± 0.67 %ID/g
same,"In vivo biodistribution, Spleen",[4]; 4 h,0.55 ± 0.13 %ID/g
same,"In vivo biodistribution, Stomach",[4]; 4 h,7.54 ± 4.16 %ID/g
same,"In vivo biodistribution, Adrenals",[4]; 24 h,0.12 ± 0.03 %ID/g
same,"In vivo biodistribution, Blood",[4]; 24 h,0.15 ± 0.02 %ID/g
same,"In vivo biodistribution, Kidney",[4]; 24 h,2.04 ± 0.37 %ID/g
same,"In vivo biodistribution, Lg. Int",[4]; 24 h,3.08 ± 1.60 %ID/g
same,"In vivo biodistribution, Liver",[4]; 24 h,0.39 ± 0.03 %ID/g
same,"In vivo biodistribution, Muscle",[4]; 24 h,0.05 ± 0.02 %ID/g
same,"In vivo biodistribution, Pancreas",[4]; 24 h,0.07 ± 0.01 %ID/g
same,"In vivo biodistribution, Sm. lnt",[4]; 24 h,0.68 ± 0.20 %ID/g
same,"In vivo biodistribution, Spleen",[4]; 24 h,0.08 ± 0.01 %ID/g
same,"In vivo biodistribution, Stomach",[4]; 24 h,1.26 ± 0.49 %ID/g
same,uptake in the various tissues and organs relative to TATE and 99mTc-2,[4]; in vivo,two to four times higher
